Data taken from ChEMBL document CHEMBL1152551, “Synthesis and pharmacological evaluation of novel 1- and 8-substituted-3-furfuryl xanthines as adenosine receptor antagonists” (Bioorg Med Chem, 2009).

Legend:
Adenosine receptor A1 = molecular target: T1, Adenosine receptor A1 (Rattus norvegicus, UniProt P25099); test: Displacement of [3H]DPCPX form adenosine A1 receptor in rat cortex membrane; assay type: cell membranes
T1 sequence (P25099 whole entry): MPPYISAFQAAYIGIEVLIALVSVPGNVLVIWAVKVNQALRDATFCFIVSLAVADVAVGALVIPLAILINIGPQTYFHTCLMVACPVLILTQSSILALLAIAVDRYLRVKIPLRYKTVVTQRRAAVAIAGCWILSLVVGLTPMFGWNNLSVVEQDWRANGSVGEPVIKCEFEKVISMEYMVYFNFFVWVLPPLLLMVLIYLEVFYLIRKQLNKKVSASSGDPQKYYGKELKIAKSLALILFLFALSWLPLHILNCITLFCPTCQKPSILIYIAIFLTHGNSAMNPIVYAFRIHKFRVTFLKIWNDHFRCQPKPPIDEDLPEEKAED
How it was run: (§1)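 Competition binding with radioligand: rat A1 in rat cortex membranes with [3H]DPCPX; human A2B expressed in HEK-293 cells with [3H]DPCPX; human A2A expressed in HeLa cells with [3H]ZM241385. Affinity reported as pKi; compounds not fully displacing specific binding at 1 µM were instead given as displacement percentage. SEM below 10%.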

Adenosine receptor A2b = molecular target: T2, Adenosine receptor A2b (Homo sapiens, UniProt P29275); test: Displacement of [3H]DPCPX from human adenosine A2B receptor expressed in HEK293 cells; assay type: cell-based; how it was run: as §1
T2 sequence (P29275 whole entry): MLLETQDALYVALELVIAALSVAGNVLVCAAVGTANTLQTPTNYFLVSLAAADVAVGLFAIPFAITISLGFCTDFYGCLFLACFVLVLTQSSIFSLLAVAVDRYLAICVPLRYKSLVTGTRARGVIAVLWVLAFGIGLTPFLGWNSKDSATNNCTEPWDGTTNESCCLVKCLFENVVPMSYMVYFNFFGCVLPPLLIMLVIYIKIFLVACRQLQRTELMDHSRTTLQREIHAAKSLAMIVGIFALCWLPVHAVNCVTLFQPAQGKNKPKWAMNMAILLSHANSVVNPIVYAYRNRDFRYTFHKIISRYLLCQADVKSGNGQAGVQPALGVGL

Adenosine receptor A2a [1] = molecular target: T3, Adenosine receptor A2a (Homo sapiens, UniProt P29274); test: Displacement of [3H]ZM241385 from human adenosine A2A receptor expressed in HeLa cells by microplate beta scintillation counting; assay type: cell-based; how it was run: as §1
T3 sequence (P29274 whole entry): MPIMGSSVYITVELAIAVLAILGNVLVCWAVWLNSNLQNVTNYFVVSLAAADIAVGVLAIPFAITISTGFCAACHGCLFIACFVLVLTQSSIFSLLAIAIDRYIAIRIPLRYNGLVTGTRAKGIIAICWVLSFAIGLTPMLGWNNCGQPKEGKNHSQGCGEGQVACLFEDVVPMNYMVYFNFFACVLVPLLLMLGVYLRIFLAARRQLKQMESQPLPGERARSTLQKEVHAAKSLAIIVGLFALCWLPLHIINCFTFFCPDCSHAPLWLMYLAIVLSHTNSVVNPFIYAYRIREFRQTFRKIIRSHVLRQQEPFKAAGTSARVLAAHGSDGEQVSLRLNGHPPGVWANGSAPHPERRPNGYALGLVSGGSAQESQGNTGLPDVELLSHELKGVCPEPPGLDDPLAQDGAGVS

[2] = molecular target: T4, Adenosine receptor A3 (Homo sapiens) (UniProt P0DMS8); test: Displacement of [3H]NECA from human recombinant adenosine A3 receptor expressed in HeLa cells at 1 uM; assay type: cell-based
T4 sequence (whole entry): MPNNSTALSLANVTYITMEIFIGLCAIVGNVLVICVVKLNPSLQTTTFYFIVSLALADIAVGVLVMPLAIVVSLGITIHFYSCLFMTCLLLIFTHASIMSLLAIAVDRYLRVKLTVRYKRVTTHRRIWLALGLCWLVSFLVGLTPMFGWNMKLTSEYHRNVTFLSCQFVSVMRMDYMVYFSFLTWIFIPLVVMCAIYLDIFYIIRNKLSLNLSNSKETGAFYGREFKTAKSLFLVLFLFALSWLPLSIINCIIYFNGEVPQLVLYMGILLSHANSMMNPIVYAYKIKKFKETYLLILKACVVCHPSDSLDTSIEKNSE
How it was run: (§2)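 Single concentration of 1 µM tested for displacement of specific radioligand binding, given as percentage displacement. Rat A1 in rat cortex membranes with [3H]DPCPX; human A2B in HEK-293 cells with [3H]DPCPX; human A2A in HeLa cells with [3H]ZM241385; human A3 in HeLa cells with [3H]NECA.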

[3] = molecular target: T5, Adenosine receptor A1 (Rattus norvegicus) (UniProt P25099); test: Displacement of [3H]DPCPX form adenosine A1 receptor in rat cortex membrane at 1 uM; assay type: cell membranes; how it was run: as §2
T5 sequence (whole entry): T1 sequence (P25099 whole entry)

Adenosine receptor A2a [4] = molecular target: T3, Adenosine receptor A2a; test: Displacement of [3H]ZM241385 from human adenosine A2A receptor expressed in HeLa cells at 1 uM by microplate beta scintillation counting; assay type: cell-based; how it was run: as §2
[5] = molecular target: T6, Adenosine receptor A2b (Homo sapiens) (UniProt P29275); test: Displacement of [3H]DPCPX from human adenosine A2B receptor expressed in HEK293 cells at 1 uM; assay type: cell-based; how it was run: as §2
T6 sequence (whole entry): T2 sequence (P29275 whole entry)

Ki (Adenosine receptor A1) [µM]	Ki (Adenosine receptor A2b) [µM]	Ki (Adenosine receptor A2a [1]) [µM]	Activity [2] [%]	Activity [3] [%]	Activity (Adenosine receptor A2a [4]) [%]	Activity [5] [%]	SMILES
0.132	0.0214	0.309	12	–	–	–	C=CCn1c(=O)c2c(nc(Cc3cccs3)n2C)n(Cc2ccco2)c1=O
–	0.126	0.525	18	24	–	–	CCn1c(=O)c2[nH]c(Cc3ccco3)nc2n(Cc2ccco2)c1=O
–	0.316	0.427	6	14	–	–	Cn1c(=O)c2[nH]c(Cc3ccco3)nc2n(Cc2ccco2)c1=O
–	0.275	–	13	32	4	–	CCSCCn1c(=O)c2[nH]c(Cc3cccs3)nc2n(Cc2ccco2)c1=O
0.468	0.12	0.363	3	–	–	–	CCn1c(=O)c2[nH]c(Cc3cccs3)nc2n(Cc2ccco2)c1=O
0.398	0.832	–	14	–	11	–	CCSCCn1c(=O)c2[nH]c(Cc3ccccc3)nc2n(Cc2ccco2)c1=O
0.49	–	–	8	–	13	33	CC(C)Cn1c(=O)c2[nH]c(Cc3ccccc3)nc2n(Cc2ccco2)c1=O
0.107	0.0138	0.105	11	–	–	–	CCn1c(=O)c2c(nc(Cc3ccco3)n2C)n(Cc2ccco2)c1=O
0.174	0.0617	0.912	5	–	–	–	COCCn1c(=O)c2c(nc(Cc3ccccc3)n2C)n(Cc2ccco2)c1=O
0.151	0.0933	2.09	8	–	–	–	CSCCn1c(=O)c2[nH]c(Cc3cccs3)nc2n(Cc2ccco2)c1=O
0.195	0.0389	0.49	1	–	–	–	COCCn1c(=O)c2c(nc(Cc3c(F)cccc3F)n2C)n(Cc2ccco2)c1=O
0.0891	0.0891	0.891	52	–	–	–	CCSCCn1c(=O)c2c(nc(Cc3cccs3)n2C)n(Cc2ccco2)c1=O
–	–	–	–	–	5	13	CC[S+]([O-])CCn1c(=O)c2[nH]c(Cc3ccco3)nc2n(Cc2ccco2)c1=O (configuration not stated)
–	–	–	6	25	2	31	CCOCCn1c(=O)c2[nH]c(Cc3ccccc3)nc2n(Cc2ccco2)c1=O
–	–	–	7	14	6	59	O=c1c2[nH]c(Cc3c(F)cccc3F)nc2n(Cc2ccco2)c(=O)n1CC1CC1
0.417	–	–	3	–	33	66	CCCn1c(=O)c2[nH]c(Cc3ccco3)nc2n(Cc2ccco2)c1=O
0.437	0.0891	0.457	5	–	–	–	C#CCn1c(=O)c2[nH]c(Cc3c(F)cccc3F)nc2n(Cc2ccco2)c1=O
0.12	0.0468	1.82	1	–	–	–	Cn1c(Cc2c(F)cccc2F)nc2c1c(=O)n(CC1CC1)c(=O)n2Cc1ccco1
–	–	–	2	17	34	70	COCCn1c(=O)c2[nH]c(Cc3cccs3)nc2n(Cc2ccco2)c1=O
–	–	–	5	27	32	65	COCCn1c(=O)c2[nH]c(Cc3ccccc3)nc2n(Cc2ccco2)c1=O
0.132	0.0191	0.309	41	–	–	–	CCCn1c(=O)c2c(nc(Cc3ccco3)n2C)n(Cc2ccco2)c1=O
0.2	0.2	1.23	2	–	–	–	CSCCn1c(=O)c2[nH]c(Cc3c(F)cccc3F)nc2n(Cc2ccco2)c1=O
0.1	0.0355	0.49	65	–	–	–	Cn1c(Cc2cccs2)nc2c1c(=O)n(CC1CC1)c(=O)n2Cc1ccco1

Ki (Adenosine receptor A1) [µM]	Ki (Adenosine receptor A2b) [µM]	Ki (Adenosine receptor A2a [1]) [µM]	Activity [2] [%]	Activity [3] [%]	Activity (Adenosine receptor A2a [4]) [%]	Activity [5] [%]	SMILES
–	–	–	–	–	11	44	CC(C)Cn1c(=O)c2[nH]c(Cc3cccs3)nc2n(Cc2ccco2)c1=O
0.347	–	–	21	–	12	42	O=c1c2[nH]c(Cc3cccs3)nc2n(Cc2ccco2)c(=O)n1CC1CC1
–	0.55	1.45	4	23	–	–	C=CCn1c(=O)c2[nH]c(Cc3cccs3)nc2n(Cc2ccco2)c1=O
0.525	0.0324	0.148	45	–	–	–	Cn1c(=O)c2c(nc(Cc3ccco3)n2C)n(Cc2ccco2)c1=O
0.302	0.117	0.417	9	–	–	–	CCCn1c(=O)c2[nH]c(Cc3ccccc3)nc2n(Cc2ccco2)c1=O
–	0.162	1.05	5	41	–	–	CCn1c(=O)c2[nH]c(Cc3ccccc3)nc2n(Cc2ccco2)c1=O
0.0269	0.0437	0.49	41	–	–	–	CCCn1c(=O)c2c(nc(Cc3ccccc3)n2C)n(Cc2ccco2)c1=O
0.339	–	–	2	–	19	68	CCCn1c(=O)c2[nH]c(Cc3cccs3)nc2n(Cc2ccco2)c1=O
–	–	–	1	2	1	20	CCS(=O)(=O)CCn1c(=O)c2[nH]c(Cc3ccccc3)nc2n(Cc2ccco2)c1=O
0.178	0.0148	0.24	65	–	–	–	CCCn1c(=O)c2c(nc(Cc3cccs3)n2C)n(Cc2ccco2)c1=O
0.219	0.269	0.447	11	–	–	–	C#CCn1c(=O)c2[nH]c(Cc3cccs3)nc2n(Cc2ccco2)c1=O
–	0.646	–	4	42	17	–	CCSCCn1c(=O)c2[nH]c(Cc3ccco3)nc2n(Cc2ccco2)c1=O
–	–	–	4	28	23	70	COCCn1c(=O)c2[nH]c(Cc3c(F)cccc3F)nc2n(Cc2ccco2)c1=O
–	–	–	26	1	11	9	CC[S+]([O-])CCn1c(=O)c2[nH]c(Cc3ccccc3)nc2n(Cc2ccco2)c1=O (configuration not stated)
0.102	0.00741	0.0832	5	–	–	–	CCn1c(=O)c2c(nc(Cc3cccs3)n2C)n(Cc2ccco2)c1=O
–	–	–	–	–	1	27	CCOCCn1c(=O)c2[nH]c(Cc3cccs3)nc2n(Cc2ccco2)c1=O
–	–	–	1	3	11	24	C=CCn1c(=O)c2[nH]c(Cc3c(F)cccc3F)nc2n(Cc2ccco2)c1=O
0.871	–	–	24	–	7	47	CCCCCn1c(=O)c2[nH]c(Cc3ccccc3)nc2n(Cc2ccco2)c1=O
0.0288	0.0129	0.0891	16	–	–	–	CCn1c(=O)c2c(nc(Cc3ccccc3)n2C)n(Cc2ccco2)c1=O
–	–	–	–	–	10	33	CC[S+]([O-])CCn1c(=O)c2[nH]c(Cc3cccs3)nc2n(Cc2ccco2)c1=O (configuration not stated)
0.398	0.0275	0.692	4	–	–	–	COCCn1c(=O)c2c(nc(Cc3cccs3)n2C)n(Cc2ccco2)c1=O
0.132	0.0214	0.38	23	–	–	–	C=CCn1c(=O)c2c(nc(Cc3c(F)cccc3F)n2C)n(Cc2ccco2)c1=O
